Laboratory results published in paper PMC5730275 (Chemical communications (Cambridge, England), 2017).
Where a chain is given by its changes, count along the chain named.

Experiments:
[1] = target: purified human recombinant NAPE-PLD (Homo sapiens, UniProt Q6IQ20); experiment: Inhibition of purified human recombinant NAPE-PLD; format: biochemical
Outline: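 Purified recombinant human NAPE-PLD. Michaelis-Menten kinetics and activity time-course were run with vehicle (1% DMSO) or test compound at 50 or 100 μM. Reversibility was tested by rapid dilution after preincubating the enzyme with vehicle (1% DMSO) or test compound (100 μM).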

Q320A NAPE-PLD mutant = target: T1, Q320A NAPE-PLD mutant (Homo sapiens, UniProt Q6IQ20, Q320A); experiment: Inhibition of Q320A NAPE-PLD mutant; format: biochemical
T1 sequence (Q6IQ20 1-393 Q320A): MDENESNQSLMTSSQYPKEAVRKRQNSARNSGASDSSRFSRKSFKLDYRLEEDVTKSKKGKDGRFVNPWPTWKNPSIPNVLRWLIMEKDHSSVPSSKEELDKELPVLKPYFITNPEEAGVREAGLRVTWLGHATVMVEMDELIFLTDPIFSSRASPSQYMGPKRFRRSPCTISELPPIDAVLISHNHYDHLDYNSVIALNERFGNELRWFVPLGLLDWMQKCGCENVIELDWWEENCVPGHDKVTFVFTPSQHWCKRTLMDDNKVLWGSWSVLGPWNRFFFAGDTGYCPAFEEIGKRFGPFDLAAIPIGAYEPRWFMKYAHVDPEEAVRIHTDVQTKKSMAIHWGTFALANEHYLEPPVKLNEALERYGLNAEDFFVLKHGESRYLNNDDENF

[2] = Solubility in assay buffer; format: physicochemical; settings: microscopic inspection of assay wells
[3] = system: isofunctional, but zinc-independent enzyme activities present in cytosolic and microsomal fractions of mouse brain or small intestine; experiment: Isofunctional zinc-independent enzyme activities in mouse tissue fractions; format: biochemical; settings: 300 μM
Q320S NAPE-PLD = target: T2, Q320S NAPE-PLD (Homo sapiens, UniProt Q6IQ20, Q320S); experiment: Inhibition of Q320S NAPE-PLD mutant; format: biochemical
T2 sequence (Q6IQ20 1-393 Q320S): T1 sequence (Q6IQ20 1-393 Q320A) with A320S

[4] = target: T3, human N-acylethanolamine acid amidase (NAAA) (Homo sapiens, UniProt Q02083); experiment: Selectivity: NAAA activity; format: biochemical; settings: 300 μM
T3 sequence (Q02083 29-359): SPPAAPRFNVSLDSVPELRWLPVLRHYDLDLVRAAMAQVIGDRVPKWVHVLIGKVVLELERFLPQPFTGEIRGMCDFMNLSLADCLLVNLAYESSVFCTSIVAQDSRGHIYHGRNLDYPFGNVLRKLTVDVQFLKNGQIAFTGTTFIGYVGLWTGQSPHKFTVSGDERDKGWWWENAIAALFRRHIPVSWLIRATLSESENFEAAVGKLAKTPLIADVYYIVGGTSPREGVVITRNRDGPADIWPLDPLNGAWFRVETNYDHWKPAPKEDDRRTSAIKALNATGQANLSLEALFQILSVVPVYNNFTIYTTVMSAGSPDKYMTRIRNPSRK

neutral endopeptidase = neutral endopeptidase (Homo sapiens, UniProt P08473); experiment: Selectivity: zinc-dependent enzyme neutral endopeptidase; format: biochemical; settings: 50 μM
Human HEK-293 cells = experiment: NAPE and FAE levels in intact HEK-293 cells by LC-MS; format: cell-based; settings: 50 μM, 4 hours
Outline: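 Human HEK-293 cells, which express NAPE-PLD constitutively, incubated with test compound at 50 μM for 4 h. Lipid extracts then prepared, and NAPE and fatty acid ethanolamide levels measured by liquid chromatography-mass spectrometry.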

[5] = target: angiotensin-converting enzyme (ACE) (Homo sapiens, UniProt P12821); experiment: Selectivity: zinc-dependent enzyme ACE; format: biochemical; settings: 50 μM
[6] = target: carbonic anhydrase (CA) II (Homo sapiens, UniProt P00918); experiment: Selectivity: zinc-dependent enzyme carbonic anhydrase II; format: biochemical; settings: 50 μM
[7] = target: T4, human fatty acid amide hydrolase (FAAH)-1 (Homo sapiens, UniProt O00519); experiment: Selectivity: FAAH-1 activity; format: biochemical; settings: 300 μM
T4 sequence (O00519 1-579): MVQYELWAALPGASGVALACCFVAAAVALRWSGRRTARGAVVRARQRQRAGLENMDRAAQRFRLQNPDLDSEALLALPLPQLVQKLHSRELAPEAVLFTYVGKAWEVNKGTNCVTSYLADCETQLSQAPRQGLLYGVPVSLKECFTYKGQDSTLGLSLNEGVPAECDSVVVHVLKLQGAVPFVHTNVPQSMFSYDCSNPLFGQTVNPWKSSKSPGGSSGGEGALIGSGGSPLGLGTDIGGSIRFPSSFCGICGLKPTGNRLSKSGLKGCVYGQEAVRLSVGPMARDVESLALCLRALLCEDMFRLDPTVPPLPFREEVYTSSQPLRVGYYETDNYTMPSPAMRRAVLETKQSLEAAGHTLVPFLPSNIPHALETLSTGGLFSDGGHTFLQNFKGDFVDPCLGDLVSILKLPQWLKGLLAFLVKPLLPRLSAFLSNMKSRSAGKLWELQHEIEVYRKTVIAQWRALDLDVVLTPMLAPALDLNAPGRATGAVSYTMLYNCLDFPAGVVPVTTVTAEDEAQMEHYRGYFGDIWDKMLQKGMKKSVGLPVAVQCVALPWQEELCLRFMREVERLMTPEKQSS

[8] = target: T5, NAPE-PLD mutant Q158S/Y159S (Homo sapiens, UniProt Q6IQ20, Q158S/Y159S); experiment: Inhibition of double NAPE-PLD mutant Q158S/Y159S; format: biochemical; settings: mutant unable to bind bile acids
T5 sequence (Q6IQ20 1-393 Q158S/Y159S): T1 sequence (Q6IQ20 1-393 Q320A) with Q158S, Y159S, A320Q

Sequence of purified human recombinant NAPE-PLD (Q6IQ20 whole entry): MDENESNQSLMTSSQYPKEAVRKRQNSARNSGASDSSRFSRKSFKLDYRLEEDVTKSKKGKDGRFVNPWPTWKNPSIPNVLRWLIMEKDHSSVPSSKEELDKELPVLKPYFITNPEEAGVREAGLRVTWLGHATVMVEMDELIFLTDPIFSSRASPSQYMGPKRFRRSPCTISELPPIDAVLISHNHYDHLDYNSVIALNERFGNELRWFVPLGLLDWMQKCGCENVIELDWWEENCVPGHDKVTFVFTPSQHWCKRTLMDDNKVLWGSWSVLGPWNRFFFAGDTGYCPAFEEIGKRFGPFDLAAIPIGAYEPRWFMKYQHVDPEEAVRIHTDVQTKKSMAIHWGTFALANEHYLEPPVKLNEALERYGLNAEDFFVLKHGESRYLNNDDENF
Sequence of neutral endopeptidase (P08473 whole entry, species assumed): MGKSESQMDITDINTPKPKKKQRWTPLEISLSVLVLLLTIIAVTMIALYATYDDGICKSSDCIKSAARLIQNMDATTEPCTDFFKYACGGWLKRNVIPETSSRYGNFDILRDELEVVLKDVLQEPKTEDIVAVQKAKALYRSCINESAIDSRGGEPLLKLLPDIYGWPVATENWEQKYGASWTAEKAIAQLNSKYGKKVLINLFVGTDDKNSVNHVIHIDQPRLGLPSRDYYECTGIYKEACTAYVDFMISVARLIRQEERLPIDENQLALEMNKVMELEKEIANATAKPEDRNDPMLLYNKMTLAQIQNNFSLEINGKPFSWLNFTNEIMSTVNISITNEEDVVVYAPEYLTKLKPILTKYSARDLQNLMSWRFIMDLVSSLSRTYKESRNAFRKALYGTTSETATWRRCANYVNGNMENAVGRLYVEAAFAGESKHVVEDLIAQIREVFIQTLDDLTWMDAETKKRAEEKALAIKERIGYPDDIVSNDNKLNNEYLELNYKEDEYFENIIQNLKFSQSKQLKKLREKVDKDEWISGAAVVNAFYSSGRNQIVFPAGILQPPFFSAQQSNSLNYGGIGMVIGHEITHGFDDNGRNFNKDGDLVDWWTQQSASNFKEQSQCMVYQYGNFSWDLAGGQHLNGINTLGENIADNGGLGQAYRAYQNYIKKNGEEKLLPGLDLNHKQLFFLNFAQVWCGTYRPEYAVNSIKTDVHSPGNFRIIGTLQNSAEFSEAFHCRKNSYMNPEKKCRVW
Sequence of angiotensin-converting enzyme (ACE) (P12821 30-1306, species assumed): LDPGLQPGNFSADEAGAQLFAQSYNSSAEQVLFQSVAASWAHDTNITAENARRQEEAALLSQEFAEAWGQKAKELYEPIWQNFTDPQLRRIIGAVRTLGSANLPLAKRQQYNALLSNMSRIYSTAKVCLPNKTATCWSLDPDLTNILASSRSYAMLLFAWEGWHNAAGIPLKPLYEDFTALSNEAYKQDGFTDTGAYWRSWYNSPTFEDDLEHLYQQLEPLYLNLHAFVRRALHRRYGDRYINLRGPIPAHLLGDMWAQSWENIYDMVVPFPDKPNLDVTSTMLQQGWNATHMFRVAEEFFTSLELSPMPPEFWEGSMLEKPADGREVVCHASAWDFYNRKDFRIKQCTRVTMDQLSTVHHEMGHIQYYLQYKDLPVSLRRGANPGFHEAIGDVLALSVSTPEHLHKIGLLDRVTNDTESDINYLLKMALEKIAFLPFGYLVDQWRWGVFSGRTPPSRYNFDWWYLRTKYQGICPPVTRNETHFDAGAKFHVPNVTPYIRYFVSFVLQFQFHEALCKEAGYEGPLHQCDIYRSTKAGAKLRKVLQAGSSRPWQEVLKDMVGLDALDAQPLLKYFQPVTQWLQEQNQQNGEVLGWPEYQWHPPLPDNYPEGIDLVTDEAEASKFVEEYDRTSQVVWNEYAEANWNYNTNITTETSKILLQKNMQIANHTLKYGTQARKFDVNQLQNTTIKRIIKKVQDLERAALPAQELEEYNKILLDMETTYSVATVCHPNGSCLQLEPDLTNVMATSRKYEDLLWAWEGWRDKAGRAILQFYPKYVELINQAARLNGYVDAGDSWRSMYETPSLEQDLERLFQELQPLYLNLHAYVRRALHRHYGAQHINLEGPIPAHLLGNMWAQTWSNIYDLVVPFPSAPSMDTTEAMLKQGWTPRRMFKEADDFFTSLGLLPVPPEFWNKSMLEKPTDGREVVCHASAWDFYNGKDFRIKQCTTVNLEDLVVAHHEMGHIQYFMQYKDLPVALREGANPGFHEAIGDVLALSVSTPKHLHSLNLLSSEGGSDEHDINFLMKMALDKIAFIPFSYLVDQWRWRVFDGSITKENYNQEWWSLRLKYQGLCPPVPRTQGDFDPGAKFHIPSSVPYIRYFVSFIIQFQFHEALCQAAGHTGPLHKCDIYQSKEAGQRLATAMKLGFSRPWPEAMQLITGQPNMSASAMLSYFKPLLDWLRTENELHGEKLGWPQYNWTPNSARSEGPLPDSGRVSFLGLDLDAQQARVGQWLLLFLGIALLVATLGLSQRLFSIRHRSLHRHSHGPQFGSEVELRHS

SMILES | Time-course of NAPE-PLD inhibition ([1]; 18 at 50 or 100 μM) | Mechanism of NAPE-PLD inhibition (kinetic analyses) ([1]; Michaelis-Menten kinetics, 18 at 50 or 100 μM) | Reversibility upon dilution of enzyme-inhibitor complex (rapid dilution assay) ([1]; preincubated with 100 μM) | IC50 (Q320A NAPE-PLD mutant) [µM] | Solubility in assay / aqueous buffer [2] | Effect on isofunctional zinc-independent enzyme activities [3] | IC50 (Q320S NAPE-PLD) [µM] | Effect on human NAAA activity [4] | Inhibitory effect on neutral endopeptidase (neutral endopeptidase) | Endogenous oleoylethanolamide (OEA) levels in HEK-293 cells (Human HEK-293 cells) | Endogenous palmitoylethanolamide (PEA) levels in HEK-293 cells (Human HEK-293 cells) | NAPE levels in HEK-293 cells (Human HEK-293 cells) | Inhibitory effect on angiotensin-converting enzyme (ACE) [5] | Inhibitory effect on carbonic anhydrase (CA) II [6] | Effect on human FAAH-1 activity [7] | Susceptibility of Q158S/Y159S mutant to inhibition [8] | Inhibition of purified NAPE-PLD (concentration-response, Figure 3a) ([1]; identical conditions as 18)
O=c1[nH]c(=O)c2cc(S(=O)(=O)Nc3ccc(-c4ccncc4)cc3)ccc2[nH]1 [Compound 18, 2,4-dioxo-N-[4-(4-pyridyl)phenyl]-1H-quinazoline-6-sulfonamide] | rapid | uncompetitive | readily reversed | 89.2 ± 2.3 | adequate solubility | did not affect | 36.7 ± 1.6 | did not affect | no inhibitory effect | remained unmodified | remained unmodified | substantial accumulation | no inhibitory effect | no inhibitory effect | did not affect | as susceptible to inhibition by 18 as wild-type NAPE-PLD | 
O=C(Cc1cccs1)N[C@@H]1C(=O)N2C(C(=O)O)=C(/C=C/c3ccc([N+](=O)[O-])cc3[N+](=O)[O-])CS[C@H]12 [nitrocefin, reference compound] |  |  |  |  |  |  |  |  |  |  |  |  |  |  |  |  | inactive
